PvdQ inh: P. aeruginosa PvdQ acylase inhibition; purified PvdQ acylase, fluorescence plate reader; inhibition, % at 10 µM; actives 0.063% (n = 340,000); in the data active = inhibition above about 30%, passing the limit was not always enough; inconclusive = no clear call, values can overlap the other calls
Ecoli rRNA inh: inhibits bacterial ribosomal RNA function over humanized ribosomes | E. coli WT GFP vs humanized-ribosome RFP mutants, fluorescence, 24 h; hits give low values; DMSO median 0, no signal -100 | actives 1.6% (n = 350,000) | GFP signal change (wild-type ribosome), % (test concentration not listed);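 active = significant combined selectivity score with lowered wild-type GFP, culture density cut under 30%, mutant RFP and density less affected; inactive = any of these conditions unmet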
SR-BI DiI inh: mouse SR-BI HDL lipid transfer inhibition. ldlA[mSR-BI] CHO cells, DiI-HDL uptake fluorescence, 3 h. inhibition, % at 12.5 µM. actives 0.96% (n = 320,000);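 active = mean replicate inhibition of at least 70% and a set share of replicates each scoring 70 or more; inconclusive = meets just one of the two criteria; inactive = fails both criteria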
Target sequence (Q61009 whole entry, looked up): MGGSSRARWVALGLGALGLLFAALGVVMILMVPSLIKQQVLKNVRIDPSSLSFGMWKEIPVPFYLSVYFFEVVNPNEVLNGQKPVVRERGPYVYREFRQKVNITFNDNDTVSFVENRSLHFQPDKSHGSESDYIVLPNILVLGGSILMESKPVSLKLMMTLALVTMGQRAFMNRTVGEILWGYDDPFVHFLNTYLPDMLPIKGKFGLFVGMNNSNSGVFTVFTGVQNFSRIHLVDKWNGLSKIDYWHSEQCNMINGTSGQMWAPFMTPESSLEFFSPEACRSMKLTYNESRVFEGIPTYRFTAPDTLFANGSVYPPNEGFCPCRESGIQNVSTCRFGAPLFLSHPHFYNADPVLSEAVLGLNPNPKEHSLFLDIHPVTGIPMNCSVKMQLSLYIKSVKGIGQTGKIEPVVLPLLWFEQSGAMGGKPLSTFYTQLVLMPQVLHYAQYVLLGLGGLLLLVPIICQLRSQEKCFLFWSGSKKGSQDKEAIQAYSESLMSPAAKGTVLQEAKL
SR-BI DiI-HDL act: enhances SR-BI lipid uptake from DiI-HDL. CHO ldlA[mSR-BI] cells, DiI-HDL uptake fluorescence, 3 h; 100 = double the neutral-control signal. activation, % at 12.5 µM. actives 0.096% (n = 320,000). AID 504775;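 active = mean replicate activation of at least 60% and every replicate at or above 60%; inconclusive = mean or all-replicate condition met, but not both; inactive = mean below 60% and not all replicates reaching 60%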
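System: LDL receptor-deficient CHO ldlA cells overexpressing murine SR-BI | Timing: 3 h uptake period with compound, 37 °C | Medium: HEPES-buffered (25 mM, pH 7.4) F12 plus 0.5% BSA | Dosing: Single-point compound dose | Signal: Bottom-read fluorescence, 550/595 nm | Read-out: Retained DiI signal reflecting DiI-HDL uptake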
XiGFP reactiv: reactivates the inactive X chromosome in mouse fibroblasts; XiGFP mouse fibroblasts, % GFP-positive cells imaging, 3 d; cells co-treated with 5-aza-dC sensitizer; scaled so ellipticine positive control = 100%; activation, % at 7.58 µM; actives 0.055% (n = 360,000); AID 743238;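 active = mean normalized replicate activation at least 10% and every replicate at or above 10%; inconclusive = only one of the two criteria met; inactive = mean below 10% and not all replicates reach 10%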
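Material: XiGFP fibroblasts, SV40-immortalized; Buffer or medium: DMEM containing 5-aza-dC; Compound dosing: single point; Times: 3 days compound exposure.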
dFosB act: enhances mouse delta FosB homodimer DNA binding; P13346; purified delta FosB, TAMRA-CDK5 oligo fluorescence polarization; percent of positive-control signal above neutral wells; activation, % at 25 µM; actives 0.99% (n = 340,000); AID 493131;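 active = mean activation above about 17%, with every replicate also reaching it, limit read from the data, passing the limit was not always enough; inconclusive = only one of the two conditions met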
Each line names hits and unclear results; the compound was inactive in the other large screens; ! = not active in a repeat. Shown are actives, neighbours in structure and some others; about 2.6% of the full set was active somewhere.

Cc1ccc(C(=O)c2coc3cc([N+](=O)[O-])c(O)c([N+](=O)[O-])c23)cc1	Ecoli rRNA inh -48
CC(=O)Nc1ccc(/C(C)=N/Nc2nc(Nc3ccccc3)nc(N3CCOCC3)n2)cc1	SR-BI DiI inh 85
Nc1nc(-c2ccccc2)c(N=Nc2ccccc2Cl)s1	SR-BI DiI inh 88.3 (no result: Ecoli rRNA inh)
CC(C)(O)C(O)COc1c2ccoc2cc2oc(=O)ccc12 (stereo unspecified)	none (no result: XiGFP reactiv)
Clc1ccc2c(c1)C1CC2CCN1Cc1ccccc1 (stereo unspecified)	none
COCCCNC(=S)N1CCN(c2nc3ccccc3s2)CC1	Ecoli rRNA inh -30
CC(C)(C)c1cc(C(=O)N/N=C/c2ccccc2O)n(-c2ccccc2)n1	SR-BI DiI inh 100 (no result: Ecoli rRNA inh)
CCOc1ccccc1C(=O)NCC(=O)OCCCOC(=O)CNC(=O)c1ccccc1OCC	SR-BI DiI inh 84
O=C1CN(Cc2ccccc2)C[C@@H]2[C@H](c3ccc(Br)cc3)[C@H](CO)N12	none (no result: PvdQ inh, SR-BI DiI inh, SR-BI DiI-HDL act, dFosB act)
COc1ccc(CC(=O)Nc2ccc(-c3noc(-c4ccccc4OC)n3)cc2)cc1	dFosB act inconclusive (no result: Ecoli rRNA inh, XiGFP reactiv)
Cc1ccccc1C(=O)Nc1ccc(C(=O)N/N=C/c2ccc(F)cc2)cc1	SR-BI DiI inh 84
COc1ccc(NC(=O)Nc2ccc3c(c2)CC(=O)N([C@@H](C)CO)C[C@H](C)[C@H](CN(C)C(=O)Nc2c(C)noc2C)O3)cc1	none (no result: PvdQ inh, SR-BI DiI inh, SR-BI DiI-HDL act, dFosB act)
Oc1cccc(/C=N/Nc2cccc3cccnc23)c1	Ecoli rRNA inh -35.0
CCOc1ccccc1N/C(=C(/C(Cl)=C(Cl)Cl)[N+](=O)[O-])n1cncn1	Ecoli rRNA inh -25 (no result: XiGFP reactiv)
CCCCCCCCCCOC(=O)Cn1c(COc2ccc(OC)cc2)[n+](C)c2ccccc21	dFosB act 40! (no result: Ecoli rRNA inh, XiGFP reactiv)
Cc1ccc(S(=O)(=O)N2[C@@H](c3ccc(Cl)cc3)C(C(=O)O)=CC[C@H]2c2cccs2)cc1	Ecoli rRNA inh -29
NS(=O)(=O)c1ccc(CCNC(=O)c2cc(-c3cccs3)nc3ccccc23)cc1	SR-BI DiI inh inconclusive
O=C(C[C@H]1C=C[C@H](NS(=O)(=O)c2ccc(F)cc2)[C@H](CO)O1)N1CCN(c2ccccc2)CC1	none (no result: PvdQ inh, SR-BI DiI inh, SR-BI DiI-HDL act, dFosB act)
CSc1ccccc1OCc1cc(C(=O)NCCn2nc(C)cc2C)no1	SR-BI DiI inh 72
CC(C)(C)OC(=O)N1Cc2cc3ccccc3nc2C1CO (stereo unspecified)	none
CCCOc1c(Cl)cc(C(=O)Nc2ccc3c(c2)OCO3)cc1OCC	SR-BI DiI inh 78 (no result: Ecoli rRNA inh, XiGFP reactiv)
c1cncc(C(c2nnnn2C2CCCCC2)N2CCCCC2)c1 (stereo unspecified)	Ecoli rRNA inh -20
COc1ccc(CNC(=O)CN(C)CC(=O)Nc2ccccc2Br)cc1	none (no result: SR-BI DiI-HDL act)
Cn1cc(-c2ccccc2C(N)=O)c(=O)c2cc(Cl)ccc21	none
CCOc1cc(C=NN=C2c3ccccc3-c3ccccc32)ccc1O	SR-BI DiI inh 76
Cc1ccc(NC(=O)c2ccc(N/N=C/c3cccc(O)c3)c([N+](=O)[O-])c2)cc1	SR-BI DiI inh 95 (no result: Ecoli rRNA inh, XiGFP reactiv)
CN(C(=O)COC(=O)c1ccc(Cl)cc1N)C1CCCCC1	none
CCOC(=O)C1CN(S(=O)(=O)c2ccccc2)c2cc(S(=O)(=O)CC)ccc2O1 (stereo unspecified)	none (no result: Ecoli rRNA inh, XiGFP reactiv)
CC[C@H](C)[C@@H](C(=O)NCCCCCCCCCCC(=O)N1CCN(C(=O)OC(C)(C)C)CC1)n1cc(CCCCCNC(=O)OC(C)(C)C)nn1	SR-BI DiI inh 71
CNC[C@@H]1Oc2ccc(NS(C)(=O)=O)cc2CC(=O)N([C@@H](C)CO)C[C@@H]1C	none (no result: PvdQ inh, SR-BI DiI inh, SR-BI DiI-HDL act, dFosB act)
O=C(CCc1nc2ccccc2s1)OCC(=O)c1ccc[nH]1	Ecoli rRNA inh -27
O=C(O)CSc1cc(NS(=O)(=O)c2cccc([N+](=O)[O-])c2)c2ccccc2c1O	Ecoli rRNA inh -34
CCOc1ccccc1NC(=O)c1ccc(OCC)c([N+](=O)[O-])c1	SR-BI DiI inh inconclusive
O=C(CNCc1ccc(Cl)cc1)Nc1ccc(C(=O)N2CCCCCC2)cc1	Ecoli rRNA inh -30
COc1ccc(C)cc1NC(=O)CSc1nc2ccccc2nc1N1CCCCC1	none
COC(=O)[C@]1(CC(C)C)N[C@H](c2ccc(-c3ccc(F)cc3)c(OC)c2)[C@@H]2C(=O)N(C)C(=O)[C@@H]21	SR-BI DiI inh 89.2
COc1cccc(-c2nc(-c3ccc(NC(=O)Cc4ccccc4OC)cc3)no2)c1	SR-BI DiI inh 78 (no result: Ecoli rRNA inh, XiGFP reactiv)
Cc1ccc(Nc2nc(OC(C(F)(F)F)C(F)(F)F)nc(N3CCOCC3)n2)cc1	none (no result: Ecoli rRNA inh, XiGFP reactiv)
COc1ccc(NC(=O)C2(C)CCN2C(=O)Cc2ccc(Cl)cc2Cl)cc1OC (stereo unspecified)	none (no result: PvdQ inh, SR-BI DiI inh, SR-BI DiI-HDL act, dFosB act)
Cc1nn2c(N3CCCC3)cc(C(C)C)nc2c1-c1ccccc1	SR-BI DiI inh 74 (no result: Ecoli rRNA inh, XiGFP reactiv)
COc1ccc(CCN(C)C(=O)c2ccc(C)c(S(=O)(=O)N3CCCCC3)c2)cc1OC	none
CCCCCCCCCCOC(=O)Cn1c(COc2ccccc2C)[n+](C)c2ccccc21	dFosB act 37 (no result: XiGFP reactiv)
COc1ccc(C(=O)Nc2cc(C(=O)O)cc(C(=O)O)c2)cc1Cl	none
O=C(NCc1nnc(SCc2ccccc2)n1-c1ccccc1)C12CC3CC(CC(C3)C1)C2	Ecoli rRNA inh -30.6
COC(=O)[C@@]1(Cc2ccccc2)[C@H]2C(=O)N(C)C(=O)[C@H]2[C@H]2CN=C(SCc3ccc(C)cc3)N21	none
N#Cc1ccccc1Cn1cc(C#N)c2ccccc21	none (no result: Ecoli rRNA inh, XiGFP reactiv)
COc1ccc(OC)c(-n2c(-c3cccc(C)c3)n[nH]c2=S)c1	none
Cc1ccc(S(=O)(=O)N2CCCc3ccccc32)cc1	none (no result: PvdQ inh, SR-BI DiI inh, SR-BI DiI-HDL act, dFosB act)
COc1ccc(CNC(=O)c2ccc(N3CCOCC3)c([N+](=O)[O-])c2)cc1	none
CCOC(=O)/C=c1\s/c(=C\c2ccc3c(c2)OCCO3)c(=O)n1CC(=O)NCC1CCCO1 (stereo unspecified)	none (no result: Ecoli rRNA inh, XiGFP reactiv)
C#CCOCCOCCOCCNc1nc(N2CCN(C(=O)CCCCCCCCCCNC(=O)[C@H]([C@@H](C)CC)n3cc(CCCCCN)nn3)CC2)nc(N2CCN(C(=O)CCCCCCCCCCNC(=O)[C@H]([C@@H](C)CC)n3cc(CCCCN=C(N)N)nn3)CC2)n1	none (no result: Ecoli rRNA inh, XiGFP reactiv)
Cc1ccccc1C(=O)N1CCc2cc(-c3csc(NC(=O)CN4CCCC4)n3)ccc21	none
NC(=S)NN=C(c1ccc(Br)cc1)C1CC1	SR-BI DiI inh 79

High-throughput results (PubChem BioAssay)
